AHR activator = AHR activators, primary screen, cell-based, luminescence, luciferase reporter, human. AHR-responsive luciferase reporter cells. Aryl hydrocarbon receptor (Homo sapiens), P35869. 2.5% of 320,000 active. activation, % at 5 µM; in the data active = activation above about 47%
FXN GAA850 act = FXN promoter activators, primary screen, cell-based, luciferase luminescence, HEK293 lucGAA850; HEK293 lucGAA850 FXN promoter luciferase reporter, 24 h; percent of 10 µM SAHA response; activation, % at 6 µM; 0.56% of 360,000 active;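 active = activation above the average of all compounds screened plus 3 SD, cutoff fixed separately per campaign, cut at about 7.5% in these data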
MC4R antag cAMP = MC4R antagonists of cAMP signaling, primary screen, cell-based, TR-FRET, antagonist arm of biased-ligand search; Melanocortin receptor 4 (Homo sapiens), P32245; MC4R-expressing cells, MTII-stimulated cAMP, LANCE TR-FRET; inhibition, % at 6.5 µM; 0.48% of 360,000 active; AID 540295, 2011;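 active = inhibition above its plate's cutoff, the mean of tested wells on that plate plus 3 SD, cut at about 29% in these data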
Target sequence (P32245 whole entry, looked up): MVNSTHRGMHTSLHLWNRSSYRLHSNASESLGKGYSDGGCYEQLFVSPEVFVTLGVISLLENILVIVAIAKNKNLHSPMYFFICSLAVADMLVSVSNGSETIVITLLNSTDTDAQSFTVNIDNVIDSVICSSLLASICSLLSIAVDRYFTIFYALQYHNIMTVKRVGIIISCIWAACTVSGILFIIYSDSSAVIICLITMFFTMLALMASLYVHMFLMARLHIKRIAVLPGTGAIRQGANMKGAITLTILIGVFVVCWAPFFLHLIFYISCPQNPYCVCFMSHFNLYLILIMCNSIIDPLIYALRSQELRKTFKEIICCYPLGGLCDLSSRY
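Assay system: U2OS-MC4R stable cell line; Also added: Melanotan II; Technique: Eu-cAMP/anti-cAMP TR-FRET, emission 671 nm; Times: 30-min compound, 1-h challenge, 1-h detection, room temperature.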
MC4R barr agon = MC4R agonists recruiting beta-arrestin, primary screen, cell-based, luminescence, agonist arm of biased-ligand search; Melanocortin receptor 4 (Homo sapiens), P32245; U2OS MC4R beta-arrestin complementation; percent of melanotan II response, DMSO zero; activation, % at 8.9 µM; 0.98% of 360,000 active; AID 540308, 2011;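 active = activation above a per-plate cutoff, the mean activation of sample wells on that plate plus 3 SD, cut at about 8% in these data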
m5-HT2A agonist = mouse Htr2a agonists via beta-arrestin recruitment, primary screen, cell-based, luminescence; 5-hydroxytryptamine receptor 2A (Mus musculus), P35363; CHO-K1 mHTR2A beta-arrestin complementation; percent of 30 µM serotonin response; activation, % at 7.6 µM; 0.66% of 360,000 active;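 active = activation above a run cutoff, the mean activation of all tested compounds plus 3 SD, cut at about 14% in these data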
MC4R barr ag = MC4R beta-arrestin agonists, retest, confirmation, cell-based, luminescence, U2OS; AID 602192, 2012; activation, % at 8.9 µM; 31% of 2,400 active; U2OS MC4R beta-arrestin recruitment; scaled DMSO 0%, Melanotan II 100%; shares compounds with MC4R barr agon;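 active = mean activation across replicates above the hit cutoff set in the earlier primary screen, cut at about 8% in these data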
MOR DOR agonist = agonists of MOR-DOR heterodimerization, counter-screen for MC4R biased agonist project, cell-based, luminescence; AID 602194, 2012; shares compounds with MC4R barr agon; U2OS PathHunter beta-arrestin, beta-gal luminescence; percent of deltorphin B response, DMSO zero; activation, % at 9.2 µM; 5.8% of 2,400 active;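 active = mean activation across replicates exceeds the hit threshold derived in the earlier primary screen, cut at about 18% in these data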
Numbers stand for hits; . = inactive; / = no result shown. The list is not random: actives were taken first. Their share in the collection is about 4.7%.

SMILES	AHR activator	FXN GAA850 act	MC4R antag cAMP	MC4R barr agon	m5-HT2A agonist	MC4R barr ag	MOR DOR agonist
Clc1ccc2c(c1)C(N1CCNCC1)Cc1ccccc1S2 (stereo not drawn)	.	.	.	10	.	19	23
COc1ccc2[nH]c(=O)c(CN(C(C)=O)c3cc(C)ccc3C)cc2c1	/	.	.	.	.	/	/
COc1ccc(-c2sc3ccccc3c2-c2ccc(OCCN(C)C)cc2)cc1	.	.	.	21.1	.	45.1	.
O=C(Nc1ccccc1C(=O)O)c1ccc(NC(=O)C2CC2)cc1	.	.	.	.	.	/	/
COc1cc(NC(=O)c2ccc(C)cc2C)ccc1NC(=O)c1cc2ccccc2o1	.	.	.	12	.	16	.
CCOC(=O)c1ccc(Nc2ncnc3c2cnn3C)cc1	.	.	.	.	.	/	/
O=[N+]([O-])c1cccc(-c2csc(N/N=C/c3cccc(O)c3)n2)c1	74	.	.	11	.	9.8	.
CCOC(=O)N/N=C/c1cc(OC)c(O)c(OC)c1	.	.	.	.	.	/	/
Cc1c(CCOC(=O)C23CC4(C)CC(C)(CC(C)(C4)C2)C3)sc[n+]1CC(=O)c1ccccc1	.	.	.	17	.	16	.
COC(=O)CCCN1C(=O)NC(c2ccc(-c3ccccc3)cc2)C(C(=O)OCc2ccccc2)=C1C (stereo not drawn)	/	.	.	12	.	12	.
CC(=O)Nc1cc(-c2cccc(N)c2)cn2c(-c3ccc(C(C)=O)cc3)cnc12	/	.	.	.	.	/	/
COc1cccc(N2CCN(C(=O)CCCCCn3c(=S)[nH]c4cc5c(cc4c3=O)OCO5)CC2)c1	.	.	.	35	.	14	21
COc1ccc(OCCn2cc(/C=C(\C#N)C(=O)NCc3ccco3)c3ccccc32)cc1	.	.	.	50	.	52	30
Cc1ccnc(SCC(=O)c2cc3ccccc3o2)n1	.	.	.	.	.	/	/
C=CCN1C(=O)C(CC(=O)Nc2ccc(OCCC)cc2)N(CCCN2CCN(Cc3ccccc3)CC2)C1=S (stereo not drawn)	.	.	.	22.0	.	9.4	21.7
O=C(Nc1ccccc1F)c1oc2ccccc2c1NC(=O)C1CC1	57.0	.	.	9.6	.	.	.
COc1ccc(Oc2c(Cl)cnn(-c3ccc(Cl)c(Cl)c3)c2=O)cc1	.	.	.	.	.	/	/
C[C@H]1CN([C@@H](C)CO)S(=O)(=O)c2ccc(Br)cc2O[C@@H]1CN(C)Cc1cccc(F)c1	/	.	.	.	.	/	/
CCOc1ccc2nc(NC(=S)NCc3ccccc3)sc2c1	.	.	.	18	.	.	.
CCc1nc2c(OCCOc3ccc(F)cc3)cccn2c1N(C=O)Cc1ccccc1	/	.	.	.	.	/	/
Cc1ccc(C(=O)NCCCN2CCN(CCCNC(=O)c3ccc(C)cc3)CC2)cc1	.	.	.	.	.	/	/
C/C(=N\Nc1ccccn1)c1ccc(S(=O)(=O)NCc2ccco2)cc1	.	.	.	.	.	/	/
CN(C)CCNC(=O)c1coc(=O)c(Br)c1	.	.	.	.	.	/	/
COc1ccccc1OCC(=O)Nc1cccc(-c2nc3ccccc3o2)c1	.	.	.	15	.	.	.
Cc1cc2ncc(-c3cccc(Cl)c3)cn2n1	.	.	.	.	.	/	/

Compound activity deposited in PubChem by The Scripps Research Institute Molecular Screening Center.
